Measurements from ChEMBL document CHEMBL1140701, “Synthesis, conformational analysis, and biological evaluation of 1-hexylindolactam-V10 as a selective activator for novel protein kinase C isozymes” (J Med Chem, 2008).
The source made the active and inactive calls. The rule behind the calls is not given here.

Experiments:
[1] = molecular target: T1, Protein kinase C beta type (Homo sapiens, UniProt P05771); assay: Displacement of [3H]PDBu from PKCbeta C1B domain at 10 uM
In short: (§1)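 Competition for specific [3H]PDBu (20 nM, 16.3 Ci/mmol) binding to C1 peptide (10–40 nM) was tested with a single 10 µM competitor. The buffer was 50 mM Tris-maleate (pH 7.4 at 4 °C) with 50 µg/mL dioleoylphosphatidylserine and 3 mg/mL bovine γ-globulin.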
Target sequence in this assay (P05771 2-671 limits assumed): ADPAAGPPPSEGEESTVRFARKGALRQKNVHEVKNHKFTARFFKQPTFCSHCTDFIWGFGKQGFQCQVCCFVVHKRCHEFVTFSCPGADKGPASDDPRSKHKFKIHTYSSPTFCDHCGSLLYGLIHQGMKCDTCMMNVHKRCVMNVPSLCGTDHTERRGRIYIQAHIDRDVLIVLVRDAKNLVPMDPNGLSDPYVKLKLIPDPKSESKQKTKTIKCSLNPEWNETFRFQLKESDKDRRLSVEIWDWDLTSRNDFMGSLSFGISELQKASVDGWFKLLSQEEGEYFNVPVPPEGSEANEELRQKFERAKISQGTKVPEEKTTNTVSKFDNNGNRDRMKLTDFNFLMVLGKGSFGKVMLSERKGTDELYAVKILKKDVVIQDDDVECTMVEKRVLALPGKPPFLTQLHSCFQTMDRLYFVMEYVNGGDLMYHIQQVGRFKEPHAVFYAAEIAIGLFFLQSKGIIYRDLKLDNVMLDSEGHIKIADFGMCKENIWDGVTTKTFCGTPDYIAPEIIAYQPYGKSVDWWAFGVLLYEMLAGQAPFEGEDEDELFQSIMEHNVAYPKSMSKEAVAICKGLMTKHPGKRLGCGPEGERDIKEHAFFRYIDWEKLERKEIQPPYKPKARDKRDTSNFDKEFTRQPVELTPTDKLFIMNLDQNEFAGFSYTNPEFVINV

[2] = molecular target: T1, Protein kinase C beta type; assay: Displacement of [3H]PDBu from PKCbeta C1A domain at 10 uM; in short: as §1
Target sequence in this assay (P05771 2-671 limits assumed): as above

[3] = Selectivity ratio of PKCgamma C1A domain over PKCgamma C1A P11dfP mutant
[4] = molecular target: Protein kinase C delta type (Homo sapiens, UniProt Q05655); assay: Displacement of [3H]PDBu from PKCdelta C1B domain
Sequence of Protein kinase C delta type (Q05655 whole entry, the tested form may be a part): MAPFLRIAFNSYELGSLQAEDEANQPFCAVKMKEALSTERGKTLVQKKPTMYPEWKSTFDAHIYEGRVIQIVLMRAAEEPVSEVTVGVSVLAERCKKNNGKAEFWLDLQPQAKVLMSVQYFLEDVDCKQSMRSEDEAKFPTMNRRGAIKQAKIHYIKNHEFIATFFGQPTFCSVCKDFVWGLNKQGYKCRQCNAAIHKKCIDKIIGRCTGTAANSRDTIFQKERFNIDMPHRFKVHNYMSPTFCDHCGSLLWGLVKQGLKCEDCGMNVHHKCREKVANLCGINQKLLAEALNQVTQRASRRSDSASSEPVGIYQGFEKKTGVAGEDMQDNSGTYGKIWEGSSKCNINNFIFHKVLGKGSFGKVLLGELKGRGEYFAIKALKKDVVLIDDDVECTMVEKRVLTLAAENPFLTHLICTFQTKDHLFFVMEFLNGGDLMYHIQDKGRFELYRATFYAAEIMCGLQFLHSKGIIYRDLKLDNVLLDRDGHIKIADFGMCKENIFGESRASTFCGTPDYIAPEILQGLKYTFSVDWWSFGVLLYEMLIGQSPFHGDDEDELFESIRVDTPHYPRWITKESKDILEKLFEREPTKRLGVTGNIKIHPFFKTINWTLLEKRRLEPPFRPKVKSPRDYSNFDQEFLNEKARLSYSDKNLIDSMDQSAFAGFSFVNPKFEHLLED
In short: (§2)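 [3H]PDBu (20 nM, 16.3 Ci/mmol) competition binding with synthetic PKC C1 peptides (10–40 nM) in 50 mM Tris-maleate pH 7.4 at 4 °C, with 50 µg/mL phosphatidylserine, 3 mg/mL bovine γ-globulin and varied inhibitor concentrations. IC50 is the concentration giving 50% inhibition of specific binding. Ki derived by the Sharkey–Blumberg method. SD from at least two separate experiments.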

[5] = Displacement of [3H]PDBu from PKCgamma C1A P11dfP mutant; in short: as §2
[6] = Selectivity ratio of PKCdelta C1B domain over PKCdelta C1B P11dfP mutant
[7] = molecular target: T2, Protein kinase C gamma type (Homo sapiens, UniProt P05129); assay: Displacement of [3H]PDBu from PKCgamma C1A domain; in short: as §2
[8] = Displacement of [3H]PDBu from PKCdelta C1B P11dfP mutant; in short: as §2
[9] = molecular target: Protein kinase C eta type (Homo sapiens, UniProt P24723); assay: Displacement of [3H]PDBu from PKCeta C1B domain
Sequence of Protein kinase C eta type (P24723 whole entry, the tested form may be a part): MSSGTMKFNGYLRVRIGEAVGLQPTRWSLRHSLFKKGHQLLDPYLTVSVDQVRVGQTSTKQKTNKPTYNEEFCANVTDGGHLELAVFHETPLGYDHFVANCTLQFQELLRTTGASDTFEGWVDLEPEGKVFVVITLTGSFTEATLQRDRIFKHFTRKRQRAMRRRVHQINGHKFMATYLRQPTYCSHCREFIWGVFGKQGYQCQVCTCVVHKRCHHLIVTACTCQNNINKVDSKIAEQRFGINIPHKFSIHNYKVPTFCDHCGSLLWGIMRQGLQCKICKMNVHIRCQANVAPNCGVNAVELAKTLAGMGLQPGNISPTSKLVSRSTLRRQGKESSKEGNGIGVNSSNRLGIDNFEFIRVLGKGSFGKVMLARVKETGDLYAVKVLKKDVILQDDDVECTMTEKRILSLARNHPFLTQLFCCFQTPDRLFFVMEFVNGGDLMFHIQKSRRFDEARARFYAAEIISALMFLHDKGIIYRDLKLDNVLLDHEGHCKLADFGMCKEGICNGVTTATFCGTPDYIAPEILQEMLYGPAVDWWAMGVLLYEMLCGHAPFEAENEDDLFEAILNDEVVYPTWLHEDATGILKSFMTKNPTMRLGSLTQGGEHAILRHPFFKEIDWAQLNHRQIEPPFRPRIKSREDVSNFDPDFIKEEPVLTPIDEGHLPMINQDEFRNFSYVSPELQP
In short: (§3)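 Synthetic PKC C1 peptides (10–40 nM; about 3 nM properly folded, estimated from earlier Scatchard Bmax) were incubated with 20 nM [3H]PDBu (16.3 Ci/mmol) in 50 mM Tris-maleate (pH 7.4 at 4 °C). The mix also held 50 µg/mL 1,2-dioleoyl-sn-glycero-3-phospho-L-serine, 3 mg/mL bovine γ-globulin and varied inhibitor. IC50 came from probit analysis and Ki from the Sharkey–Blumberg method.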

[10] = molecular target: Protein kinase C theta type (Homo sapiens, UniProt Q04759); assay: Displacement of [3H]PDBu from PKCtheta C1B domain; in short: as §3
Sequence of Protein kinase C theta type (Q04759 whole entry, the tested form may be a part): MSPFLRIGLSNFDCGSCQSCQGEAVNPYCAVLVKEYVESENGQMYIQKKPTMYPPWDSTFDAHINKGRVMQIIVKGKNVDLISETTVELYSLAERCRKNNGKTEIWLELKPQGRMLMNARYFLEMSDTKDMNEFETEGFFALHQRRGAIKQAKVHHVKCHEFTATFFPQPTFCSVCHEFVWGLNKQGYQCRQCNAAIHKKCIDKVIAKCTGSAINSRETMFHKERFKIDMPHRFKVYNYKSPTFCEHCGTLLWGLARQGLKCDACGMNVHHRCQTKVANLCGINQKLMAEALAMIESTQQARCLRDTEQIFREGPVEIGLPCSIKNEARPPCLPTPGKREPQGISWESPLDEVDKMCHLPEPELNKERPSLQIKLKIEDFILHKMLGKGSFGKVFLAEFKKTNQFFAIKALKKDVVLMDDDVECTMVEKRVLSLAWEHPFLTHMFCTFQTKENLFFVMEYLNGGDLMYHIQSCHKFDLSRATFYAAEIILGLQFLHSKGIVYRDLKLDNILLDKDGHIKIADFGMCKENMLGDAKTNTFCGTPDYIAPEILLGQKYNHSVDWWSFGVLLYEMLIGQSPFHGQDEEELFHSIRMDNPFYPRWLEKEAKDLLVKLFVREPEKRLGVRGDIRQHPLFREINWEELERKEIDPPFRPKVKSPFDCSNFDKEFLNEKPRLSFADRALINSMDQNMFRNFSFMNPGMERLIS

[11] = molecular target: T3, Protein kinase C epsilon type (Homo sapiens, UniProt Q02156); assay: Displacement of [3H]PDBu from PKCepsilon C1B domain; in short: as §3
T3 sequence (Q02156 whole entry): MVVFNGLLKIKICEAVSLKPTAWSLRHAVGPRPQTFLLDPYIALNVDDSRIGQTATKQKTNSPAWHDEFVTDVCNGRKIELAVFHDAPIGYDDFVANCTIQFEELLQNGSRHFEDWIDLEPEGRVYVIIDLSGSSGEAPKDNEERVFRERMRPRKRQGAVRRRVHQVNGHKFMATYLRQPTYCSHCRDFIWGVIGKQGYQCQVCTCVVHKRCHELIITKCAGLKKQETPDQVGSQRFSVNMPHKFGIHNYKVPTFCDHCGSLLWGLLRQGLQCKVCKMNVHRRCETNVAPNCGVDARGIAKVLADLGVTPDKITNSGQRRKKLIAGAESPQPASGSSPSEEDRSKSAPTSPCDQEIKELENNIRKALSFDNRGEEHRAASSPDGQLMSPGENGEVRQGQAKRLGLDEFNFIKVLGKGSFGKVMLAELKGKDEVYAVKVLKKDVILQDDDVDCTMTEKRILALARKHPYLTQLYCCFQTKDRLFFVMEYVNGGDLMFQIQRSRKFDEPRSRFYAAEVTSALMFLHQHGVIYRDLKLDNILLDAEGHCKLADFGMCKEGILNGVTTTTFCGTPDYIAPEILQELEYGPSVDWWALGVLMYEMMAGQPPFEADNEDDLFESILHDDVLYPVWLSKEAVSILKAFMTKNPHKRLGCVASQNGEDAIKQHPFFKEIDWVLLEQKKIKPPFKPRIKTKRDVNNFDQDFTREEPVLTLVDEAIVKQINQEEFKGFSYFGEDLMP

[12] = molecular target: T4, Protein kinase C alpha type (Homo sapiens, UniProt P17252); assay: Displacement of [3H]PDBu from PKCalpha C1A domain; in short: as §2
[13] = molecular target: T1, Protein kinase C beta type; assay: Displacement of [3H]PDBu from PKCbeta C1A domain; in short: as §2
Target sequence in this assay (P05771 whole entry, the tested form may be a part): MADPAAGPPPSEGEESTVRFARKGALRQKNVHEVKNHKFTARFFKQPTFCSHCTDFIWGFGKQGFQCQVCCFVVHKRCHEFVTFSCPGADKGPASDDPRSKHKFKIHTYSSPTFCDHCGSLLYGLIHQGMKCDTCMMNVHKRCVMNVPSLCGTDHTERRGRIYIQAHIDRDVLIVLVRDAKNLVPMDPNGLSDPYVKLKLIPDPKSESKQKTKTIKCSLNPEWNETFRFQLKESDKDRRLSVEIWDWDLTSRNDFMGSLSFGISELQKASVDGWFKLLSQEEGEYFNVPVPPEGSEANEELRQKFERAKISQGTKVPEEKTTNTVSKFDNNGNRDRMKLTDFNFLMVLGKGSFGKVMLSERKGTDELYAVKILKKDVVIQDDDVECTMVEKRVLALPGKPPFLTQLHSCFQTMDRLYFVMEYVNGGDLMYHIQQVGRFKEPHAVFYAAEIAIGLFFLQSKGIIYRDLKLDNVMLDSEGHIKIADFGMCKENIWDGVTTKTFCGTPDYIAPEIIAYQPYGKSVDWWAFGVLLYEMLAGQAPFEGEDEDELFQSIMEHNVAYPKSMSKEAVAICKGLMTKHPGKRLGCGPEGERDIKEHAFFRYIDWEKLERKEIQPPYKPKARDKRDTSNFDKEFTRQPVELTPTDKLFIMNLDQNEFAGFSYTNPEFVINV

[14] = molecular target: T1, Protein kinase C beta type; assay: Displacement of [3H]PDBu from PKCbeta C1B domain; in short: as §2
Target sequence in this assay (P05771 whole entry, the tested form may be a part): as above

[15] = molecular target: T4, Protein kinase C alpha type; assay: Displacement of [3H]PDBu from PKCalpha C1B domain; in short: as §2
[16] = molecular target: T2, Protein kinase C gamma type; assay: Displacement of [3H]PDBu from PKCgamma C1B domain; in short: as §2

| Activity [1] | Activity [2] | Compound | Ratio Ki [3] | Ki [4] [µM] | Ki [5] [µM] | Ratio Ki [6] | Ki [7] [µM] | Ki [8] [µM] | Ki [9] [µM] | Ki [10] [µM] | Ki [11] [µM] | Ki [12] [µM] | Ki [13] [µM] | Ki [14] [µM] | Ki [15] [µM] | Ki [16] [µM] |
| --- | --- | --- | --- | --- | --- | --- | --- | --- | --- | --- | --- | --- | --- | --- | --- | --- |
| inactive | inactive | CCCCCCn1cc2c3c(c(Cl)ccc31)N(C)[C@@H](C(C)C)C(=O)N[C@H](CO)CC2 | – | – | – | – | – | – | – | – | – | – | – | – | – | – |
| – | – | CC(C)[C@H]1C(=O)N[C@H](CO)Cc2ccccc2N1C | 0.8 | 0.41 | 2.5 | 1.1 | 3.1 | 0.436 | – | – | – | – | – | – | – | – |
| – | – | CCCCCCn1cc2c3c(cccc31)N(C)[C@@H](C(C)C)C(=O)N[C@H](CO)CC2 | 1.3 | 0.015 | 14 | 8 | 11 | 0.12 | 0.025 | 0.012 | 0.029 | 6.7 | 9.2 | 0.44 | > 10 | 0.42 |
| inactive | inactive | CCCCCCn1c(Br)c2c3c(cccc31)N(C)[C@@H](C(C)C)C(=O)N[C@H](CO)CC2 | – | – | – | – | – | – | – | – | – | – | – | – | – | – |
| – | – | CCCCCCn1cc2c3c(cccc31)N(C)[C@@H](C(C)C)C(=O)N[C@H](CO)C2 | 4.7 | 0.00046 | 0.071 | 8 | 0.015 | 0.0037 | 0.00034 | 0.0014 | 0.00047 | 0.0058 | 0.0098 | 0.011 | 0.043 | 0.039 |
| – | – | CC(C)[C@H]1C(=O)N[C@H](CO)Cc2c[nH]c3cccc(c23)N1C [INDOLACTUM] | 7.8 | 0.011 | 0.69 | 11.8 | 0.089 | 0.13 | – | – | – | 0.021 | 0.019 | – | – | 0.059 |
